Results: ChEMBL document CHEMBL1147088, “Small molecule obatoclax (GX15-070) antagonizes MCL-1 and overcomes MCL-1-mediated resistance to apoptosis” (Proc Natl Acad Sci U S A, 2007)
Each block holds one compound with its values, some of them ahead of it. Activity calls are given as the source filed them. The calls are words filed in the database; no cut-off is given here.

What was measured:
[1] = target: Induced myeloid leukemia cell differentiation protein Mcl-1 (Homo sapiens, UniProt Q07820); test: Inhibition of BH3 peptide binding to human recombinant MCL1 by fluorescence polarization assay
Chain of Induced myeloid leukemia cell differentiation protein Mcl-1 (Q07820 whole entry): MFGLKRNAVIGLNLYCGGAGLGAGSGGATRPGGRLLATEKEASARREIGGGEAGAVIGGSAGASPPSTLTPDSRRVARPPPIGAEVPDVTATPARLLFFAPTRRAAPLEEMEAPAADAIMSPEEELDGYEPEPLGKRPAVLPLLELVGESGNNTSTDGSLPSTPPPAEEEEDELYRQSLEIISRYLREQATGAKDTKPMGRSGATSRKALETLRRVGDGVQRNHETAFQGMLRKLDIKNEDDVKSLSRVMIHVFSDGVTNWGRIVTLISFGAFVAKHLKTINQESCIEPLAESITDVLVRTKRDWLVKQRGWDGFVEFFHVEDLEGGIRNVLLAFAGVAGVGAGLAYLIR

PC-3 = test: Antitumor activity in CB17 SCID mouse bearing human PC3 cells xenografts at 2 mg/kg, ip administered once in 3 days for 5 times after 14 days; assay type: functional; settings: route intraperitoneal
Outline: (§1)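 Female mice, 6–8 weeks (BALB/c for 4T1; CB17 SCID for C33A, PC3, SW480), given s.c. flank cells in PBS. Dosing i.p. once every 3 days ×5, starting day 7 (SW480), 14 (C33A) or 8 (PC3, 4T1). Tumor size measured thrice weekly, volume = length × width²/2, 8 animals/cohort; T/C (mean tumor size change treated ÷ control) at 14 days after first dose.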

E1A/p53DN [2] = test: Increase in inhibition of MCL1 -/- in mouse Bim transformed E1A/p53DN cells; assay type: functional, cell-based
Mus musculus [3] = test: Toxicity in BALB/c mouse bearing mouse 4T1 cells xenografts assessed as weight change at 2 mg/kg, ip administered once in 3 days for 5 times after 14 days; assay type: organism-based; parameters: dose 2 mg/kg, route intraperitoneal; settings: in vivo, 336 h
Outline: (§2)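 Tumor-bearing mice as in the xenograft study (BALB/c with 4T1; CB17 SCID with C33A, PC3, SW480), 8 per cohort, dosed i.p. once every 3 days ×5. Body weight measured three times weekly; animal deaths and weight change recorded 14 days after first injection.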

Eu-Myc [4] = test: Induction of apoptosis in mouse Eu-Myc cells overexpressing MCL1 assessed as inhibition of colony formation at 1 uM; assay type: functional, cell-based
SK-MEL-5 [5] = test: Inhibition of MCL1-BAK interaction in mitochondria of human SKMel5 cells at 10 nM; assay type: functional, cell-based
C-33-A = test: Antitumor activity in CB17 SCID mouse bearing human C33A cells xenografts at 2 mg/kg, ip administered once in 3 days for 5 times after 14 days; assay type: functional; settings: route intraperitoneal; outline: as §1
B16-F1 = test: Reversal of MCL1 mediated resistance to bortezomib in mouse B16-F1 cells assessed as cell death; assay type: functional, cell-based
Eu-Myc [6] = test: Induction of apoptosis in mouse Eu-Myc cells overexpressing A1 assessed as inhibition of colony formation at 1 uM; assay type: functional, cell-based
Mus musculus [7] = test: Toxicity in BALB/c mouse bearing mouse 4T1 cells xenografts assessed as survivability at 2 mg/kg, ip administered once in 3 days for 5 times after 14 days; assay type: organism-based; parameters: dose 2 mg/kg, route intraperitoneal; settings: in vivo, 336 h; outline: as §2
Eu-Myc [8] = test: Induction of apoptosis in mouse Eu-Myc cells overexpressing BCL2 assessed as inhibition of colony formation at 1 uM; assay type: functional, cell-based
Mus musculus [9] = test: Toxicity in CB17 SCID mouse bearing human SW480 cells xenografts assessed as survivability at 2 mg/kg, ip administered once in 3 days for 5 times after 14 days; assay type: organism-based; parameters: dose 2 mg/kg, route intraperitoneal; settings: in vivo, 336 h; outline: as §2
Mus musculus [10] = test: Toxicity in CB17 SCID mouse bearing human SW480 cells xenografts assessed as weight change at 2 mg/kg, ip administered once in 3 days for 5 times after 14 days; assay type: organism-based; parameters: dose 2 mg/kg, route intraperitoneal; settings: in vivo, 336 h; outline: as §2
Mus musculus [11] = test: Toxicity in CB17 SCID mouse bearing human PC3 cells xenografts assessed as survivability at 2 mg/kg, ip administered once in 3 days for 5 times after 14 days; assay type: organism-based, PC-3; parameters: dose 2 mg/kg, route intraperitoneal; settings: in vivo, 336 h; outline: as §2
E1A/p53DN [12] = test: Increase in inhibition of MCL1 +/+ in mouse Bim transformed E1A/p53DN cells; assay type: functional, cell-based
Eu-Myc [13] = test: Induction of apoptosis in mouse Eu-Myc cells overexpressing A1 assessed as inhibition of cell survivability at 1 uM; assay type: functional, cell-based
Eu-Myc [14] = test: Induction of apoptosis in mouse Eu-Myc cells overexpressing BCL2 assessed as inhibition of cell survivability at 1 uM; assay type: functional, cell-based
Mus musculus [15] = test: Toxicity in CB17 SCID mouse bearing human C33A cells xenografts assessed as weight change at 2 mg/kg, ip administered once in 3 days for 5 times after 14 days; assay type: organism-based, C-33-A; parameters: dose 2 mg/kg, route intraperitoneal; settings: in vivo, 336 h; outline: as §2
SK-MEL-5 [16] = test: Disruption of BCL2-BIM interaction in mitochondria of human SKMel5 cells 5 hrs by immunoprecipitation; assay type: functional, cell-based
Saccharomyces cerevisiae [17] = test: Antagonism of BAX/BAK dependent BCL pathway-mediated inhibition of Saccharomyces cerevisiae W301; assay type: functional, organism-based
Outline: (§3)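 W301 yeast transformed with the indicated vectors; cultures in synthetic complete medium with 2% raffinose and 2% galactose, seeded at 0.01 OD units, compound or vehicle added (0.67% DMSO final). Cell density read after 48 h shaking at 30°C.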

Mus musculus [18] = test: Toxicity in CB17 SCID mouse bearing human PC3 cells xenografts assessed as weight change at 2 mg/kg, ip administered once in 3 days for 5 times after 14 days; assay type: organism-based, PC-3; parameters: dose 2 mg/kg, route intraperitoneal; settings: in vivo, 336 h; outline: as §2
SW480 = test: Antitumor activity in CB17 SCID mouse bearing human SW480 cells xenografts at 2 mg/kg, ip administered once in 3 days for 5 times after 14 days; assay type: functional; settings: route intraperitoneal; outline: as §1
Bcl-2-like protein 10 = target: T1, Bcl-2-like protein 10 (Homo sapiens, UniProt Q9HD36); test: Inhibition of BH3 peptide binding to human recombinant BCL-b by fluorescence polarization assay
T1 sequence (Q9HD36 whole entry): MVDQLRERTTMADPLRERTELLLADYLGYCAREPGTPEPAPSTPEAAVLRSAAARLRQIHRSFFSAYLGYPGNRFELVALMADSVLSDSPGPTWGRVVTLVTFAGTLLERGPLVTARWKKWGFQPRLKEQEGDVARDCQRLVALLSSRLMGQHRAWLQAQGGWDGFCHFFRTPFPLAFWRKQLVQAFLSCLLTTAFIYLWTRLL

SK-MEL-5 [19] = test: Reduction in MCL1-BAK interaction in mitochondria of human SKMel5 cells at 1 uM after 5 hrs by immunoprecipitation; assay type: functional, cell-based
Bcl-2-related protein A1 = target: T2, Bcl-2-related protein A1 (Homo sapiens, UniProt Q16548); test: Inhibition of BH3 peptide binding to human recombinant A1 by fluorescence polarization assay
T2 sequence (Q16548 whole entry): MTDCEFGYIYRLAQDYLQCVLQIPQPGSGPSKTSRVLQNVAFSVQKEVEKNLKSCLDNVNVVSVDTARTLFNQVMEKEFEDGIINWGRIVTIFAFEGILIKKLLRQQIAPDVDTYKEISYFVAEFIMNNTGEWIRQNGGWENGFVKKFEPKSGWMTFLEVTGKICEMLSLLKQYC

Mus musculus [20] = test: Toxicity in CB17 SCID mouse bearing human C33A cells xenografts assessed as survivability at 2 mg/kg, ip administered once in 3 days for 5 times after 14 days; assay type: organism-based, C-33-A; parameters: dose 2 mg/kg, route intraperitoneal; settings: in vivo, 336 h; outline: as §2
KB [21] = test: Release of cytochrome c in mitochondria of human KB cells at 2 uM; assay type: functional, cell-based
Outline: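 Mitochondria isolated from KB cells were incubated 30 min at 37°C with DMSO or compound, then reisolated. Mitochondrial pellet and post-mitochondrial supernatant were analysed by SDS/PAGE and cytochrome c immunoblot, with actin and a control protein as loading controls.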

KB [22] = test: Reversal of MCL1 mediated resistance to ABT-737 in BCL2 overexpressing human KB cells assessed as cell death; assay type: functional, cell-based
Eu-Myc [23] = test: Induction of apoptosis in mouse Eu-Myc cells overexpressing MCL1 assessed as inhibition of cell survivability at 1 uM; assay type: functional, cell-based
Epithelial cell = test: […] in Bax and Bak double knock out E1A/p53DN-transformed mouse kidney epithelial cells assessed as caspase-3 activation at 2.0 uM; assay type: functional, cell-based
Saccharomyces cerevisiae [24] = test: Antagonism of BCL pathway-mediated inhibition of Saccharomyces cerevisiae W301 in absence of BAX/BAK; assay type: functional, organism-based; outline: as §3
Bcl-2-like protein 2 = target: T3, Bcl-2-like protein 2 (Homo sapiens, UniProt Q92843); test: Inhibition of BH3 peptide binding to human recombinant BCL-w by fluorescence polarization assay
T3 sequence (Q92843 whole entry): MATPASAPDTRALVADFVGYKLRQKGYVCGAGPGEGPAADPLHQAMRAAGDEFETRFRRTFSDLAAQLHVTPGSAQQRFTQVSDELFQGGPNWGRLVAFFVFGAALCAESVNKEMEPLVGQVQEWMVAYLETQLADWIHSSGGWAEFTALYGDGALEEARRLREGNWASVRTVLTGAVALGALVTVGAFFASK

4T1 = test: Antitumor activity in BALB/c mouse bearing mouse 4T1 cells xenografts at 2 mg/kg, ip administered once in 3 days for 5 times after 14 days; assay type: functional; settings: route intraperitoneal; outline: as §1
Saccharomyces cerevisiae [25] = test: Growth inhibition of Saccharomyces cerevisiae W301; assay type: functional, organism-based
Outline: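 W301 yeast transformed with BCL-family/BAX/BAK or control vectors, then grown in synthetic complete medium with 2% raffinose and 2% galactose. Seeded at 0.01 OD units and shaken 48 h at 30°C. Compound or vehicle was added to growth medium with final DMSO 0.67%. Cell density was the read-out, and IC50 values were recorded.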

[26] = target: Apoptosis regulator Bcl-2 (Homo sapiens, UniProt P10415); test: Binding affinity to BCL2
Chain of Apoptosis regulator Bcl-2 (P10415 whole entry): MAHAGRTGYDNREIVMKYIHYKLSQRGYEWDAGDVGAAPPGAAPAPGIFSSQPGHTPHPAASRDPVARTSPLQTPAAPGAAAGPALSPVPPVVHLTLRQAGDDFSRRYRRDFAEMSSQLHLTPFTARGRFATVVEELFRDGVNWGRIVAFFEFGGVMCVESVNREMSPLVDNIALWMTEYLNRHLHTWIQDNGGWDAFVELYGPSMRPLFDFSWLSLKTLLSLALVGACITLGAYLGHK

[27] = Cytotoxicity against mouse B16-F1 cells transfected with MCL1 siRNA assessed as assessed as annexin 5 uptake at 100 nM after 24 hrs by flow cytometry; assay type: functional
[28] = Cytotoxicity against mouse B16-F1 cells transfected with luciferase siRNA assessed as assessed as annexin 5 uptake at 100 nM after 24 hrs by flow cytometry; assay type: functional

Ki [1]: 1000 nM
Ki (Bcl-2-like protein 10): 1000 nM
Ki (Bcl-2-related protein A1): 1000 nM
Ki (Bcl-2-like protein 2): 1000 nM
SMILES: COC1=CC(c2cc3ccccc3[nH]2)=N/C1=C\c1[nH]c(C)cc1C [OBATOCLAX]
Activity (PC-3): 28%
Activity (E1A/p53DN [2]): Active
Activity (Mus musculus [3]): 1%
Activity (Eu-Myc [4]): Active
Activity (SK-MEL-5 [5]): Active
Activity (C-33-A): 11%
Activity (B16-F1): Active
Activity (Eu-Myc [6]): Active
Activity (Mus musculus [7]): Non-toxic
Activity (Eu-Myc [8]): Active
Activity (Mus musculus [9]): Non-toxic
Activity (Mus musculus [10]): 3%
Activity (Mus musculus [11]): Non-toxic
Activity (E1A/p53DN [12]): Active
Activity (Eu-Myc [13]): Active
Activity (Eu-Myc [14]): Active
Activity (Mus musculus [15]): 7%
Activity (SK-MEL-5 [16]): Active
Activity (Saccharomyces cerevisiae [17]): Active
Activity (Mus musculus [18]): 10%
Activity (SW480): 35%
Activity (SK-MEL-5 [19]): Active
Activity (Mus musculus [20]): Non-toxic
Activity (KB [21]): inactive
Activity (KB [22]): Active
Activity (Eu-Myc [23]): Active
Activity (Epithelial cell): Active
Activity (Saccharomyces cerevisiae [24]): inactive
Activity (4T1): 42%

SMILES: COc1cccc2c1C(=O)c1c(O)c3c(c(O)c1C2=O)C[C@@](O)(C(=O)CO)C[C@@H]3O[C@H]1C[C@H](N)[C@H](O)[C@H](C)O1 [DOXORUBICIN]
IC50 (Saccharomyces cerevisiae [25]): 10000 nM

SMILES: CCCC[C@H]1C(=O)O[C@H](C)[C@H](NC(=O)c2cccc(NC=O)c2O)C(=O)O[C@@H](C)[C@@H]1OC(=O)CC(C)C [ANTIMYCIN A3]
Ki [26]: 832 nM

SMILES: Oc1cc(O)c2c(c1)O[C@H](c1ccc(O)c(O)c1)[C@H](O)C2 [CATECHIN]
Ki [26]: > 100000 nM

SMILES: CC(C)C[C@H](NC(=O)[C@H](Cc1ccccc1)NC(=O)c1cnccn1)B(O)O [BORTEZOMIB]
Activity [27]: 42%
Activity [28]: 14%

SMILES: O=C(O[C@@H]1Cc2c(O)cc(O)cc2O[C@@H]1c1cc(O)c(O)c(O)c1)c1cc(O)c(O)c(O)c1 [EPIGALOCATECHIN GALLATE]
Ki [26]: 234 nM

Ki [26]: 1290 nM
SMILES: COC(=O)NC(CCSC)C(=O)Oc1ccc(Nc2nc3c(s2)C(=O)c2ccccc2C3=O)cc1 (stereo not given)
